Experimental data from ChEMBL document CHEMBL1154402, “Antiviral effect of orally administered (-)-beta-D-2-aminopurine dioxolane in woodchucks with chronic woodchuck hepatitis virus infection” (Antimicrob Agents Chemother, 2007).
The source made the active and inactive calls. The calls are words filed in the database; no cut-off is given here.

Assays:
[1] = test system: Woodchuck hepatitis virus; assay: Antiviral activity against woodchuck hepatitis virus infected woodchucks assessed as log reduction of serum viral DNA per ml of serum after 4 weeks; assay type: functional
[2] = test system: Woodchuck hepatitis virus; assay: Antiviral activity against woodchuck hepatitis virus infected woodchucks assessed as log reduction of serum viral DNA per ml of serum after 12 weeks; assay type: functional
Duck hepatitis B virus [3] = assay: Antiviral activity against Duck hepatitis B virus chronically infected ducklings assessed as log reduction of serum viral DNA copies per ml of serum at 20 mg/kg, ip after 10 days; settings: route intraperitoneal
Duck hepatitis B virus [4] = assay: Antiviral activity against Duck hepatitis B virus infected ip dosed ducklings assessed as log reduction of serum viral DNA copies per ml of serum after 10 days
Duck hepatitis B virus [5] = assay: Antiviral activity against Duck hepatitis B virus experimentally infected ducklings assessed as log reduction of serum viral DNA copies per ml of serum at 40 mg/kg, ip after 10 days; settings: route intraperitoneal
[6] = Cmax in woodchuck hepatitis virus-negative woodchucks at 33.3 mg/kg, iv administered as single dose; assay type: ADME, organism-based; parameters: dose 33.3 mg/kg, route intravenous; settings: marmota monax, in vivo
In short: (§1)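 Three WHV-negative adult woodchucks got a 33.3 mg/kg iv bolus, with one saline control. After a 4-week washout the same three got 33.3 mg/kg orally. Blood was drawn predose and at 0.25–24 h. Serum APD and DXG were measured by HPLC-UV (LOQ 0.2 µM) and analysed noncompartmentally. AUC0-∞ used the trapezoidal rule, extrapolated by Clast/λz.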

Marmota monax [7] = assay: Toxicity in woodchuck hepatitis virus chronically infected woodchuck assessed as serum sorbitol dehydrogenase level at 30 mg/kg/day, po after 4 weeks; assay type: organism-based; parameters: route oral; settings: in vivo, 672 h
In short: (§2)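 Serum ALT and SDH were measured as hepatocellular injury markers in chronic WHV carriers dosed orally once daily for 4 weeks. Blood was drawn under ketamine (50 mg/kg) and xylazine (5 mg/kg) im anaesthesia before treatment and weekly during treatment.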

[8] = test system: Woodchuck hepatitis virus; assay: Antiviral activity against woodchuck hepatitis virus chronically infected woodchucks assessed as reduction of viral DNA replicative intermediates at 3 mg/kg/day, po after 4 weeks; assay type: functional, organism-based
In short: (§3)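 Liver biopsies were taken by ultrasound-guided needle under ketamine/xylazine anaesthesia. Timing was 1 week before and at the end of 4 weeks of once-daily oral dosing (1–30 mg/kg/day or placebo diet; five woodchucks per group). Samples were snap-frozen and stored at –70°C. Hepatic WHV DNA replicative intermediates were quantified by Southern blot hybridization and compared with placebo.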

[9] = Terminal elimination half life in orally dosed monkey; assay type: ADME, organism-based, Macaca mulatta; settings: rhesus monkey, in vivo, po; read-out: beta t1/2 (converted)
[10] = test system: Woodchuck hepatitis virus; assay: Antiviral activity against woodchuck hepatitis virus chronically infected woodchucks assessed as log reduction of serum viral DNA at 3 mg/kg/day, po after 4 weeks; assay type: functional
In short: (§4)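 Chronic WHV-carrier adult woodchucks were stratified into groups of five and dosed orally once daily for 4 weeks (saline solution in liquid diet; diet-alone placebo). Serum WHV DNA was measured weekly by dot blot (sensitivity 1.0 x 10^7 WHVge/ml) or by triplicate real-time PCR (sensitivity 1.0 x 10^3 WHVge/ml) against pWHV8 standards. Log values were compared with week 0 and placebo by repeated-measures ANOVA with Holm-Sidak.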

[11] = Cmax in woodchuck hepatitis virus-negative woodchucks at 33.3 mg/kg, iv administered as single dose followed by dose of 33.3 mg/kg, po after 4 weeks washout period; assay type: ADME, organism-based; settings: marmota monax, in vivo; in short: as §1
[12] = Terminal elimination half life in woodchuck hepatitis virus-negative woodchucks at 33.3 mg/kg, iv administered as single dose followed by dose of 33.3 mg/kg, po after 4 weeks washout period; assay type: ADME, organism-based; settings: marmota monax, in vivo, read-out: beta t1/2 (converted); in short: as §1
Rhesus monkey = assay: AUC in po dosed rhesus monkey assessed as serum 9-(beta-D-1,3-dioxolan-4-yl)guanine level; assay type: ADME, organism-based, Macaca mulatta, Plasma; settings: in vivo
Marmota monax [13] = assay: Toxicity in woodchuck hepatitis virus chronically infected woodchucks assessed as change in body weight administered once daily for 4 weeks; assay type: organism-based; settings: in vivo, 672 h
[14] = test system: Woodchuck hepatitis virus; assay: Antiviral activity against woodchuck hepatitis virus chronically infected in woodchucks M7236 assessed as reduction in anti-WHs antibody levels at 30 mg/kg/day, po after 4 weeks; assay type: functional, organism-based
[15] = test system: Woodchuck hepatitis virus; assay: Antiviral activity against woodchuck hepatitis virus chronically infected woodchucks assessed as log reduction of serum viral DNA at 30 mg/kg/day, po after 4 weeks; assay type: functional; in short: as §4
[16] = test system: Woodchuck hepatitis virus; assay: Antiviral activity against woodchuck hepatitis virus chronically infected woodchucks assessed as log reduction of serum viral DNA at 10 mg/kg/day, po after 4 weeks; assay type: functional; in short: as §4
[17] = AUC (0 to infinity) in woodchuck hepatitis virus-negative woodchucks at 33.3 mg/kg, iv administered as single dose followed by dose of 33.3 mg/kg, po after 4 weeks washout period; assay type: ADME, organism-based; settings: marmota monax, plasma; in short: as §1
[18] = Terminal elimination half life in orally dosed mouse; assay type: ADME, organism-based; settings: in vivo, po, read-out: beta t1/2 (converted)
[19] = test system: Woodchuck hepatitis virus; assay: Antiviral activity against woodchuck hepatitis virus chronically infected in woodchucks assessed as reduction in viral surface antigen level in blood at 30 mg/kg/day, po after 4 weeks; assay type: functional
In short: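 Adult woodchucks chronically infected with WHV, in groups of five, got the drug dissolved in isotonic saline and suspended in a semisynthetic liquid diet, by oral dose syringe once daily for 4 weeks. Placebo was diet alone. Serum WHsAg was measured by WHV-specific enzyme immunoassay (optical density units) before, during and after treatment up to week 16.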

[20] = Terminal elimination half life in woodchuck hepatitis virus-negative woodchucks at 33.3 mg/kg, iv administered as single dose; assay type: ADME, organism-based; parameters: dose 33.3 mg/kg, route intravenous; settings: marmota monax, in vivo, read-out: beta t1/2 (converted); in short: as §1
[21] = test system: Woodchuck hepatitis virus; assay: Antiviral activity against woodchuck hepatitis virus chronically infected woodchucks assessed as reduction of serum viral DNA at 1 mg/kg/day, po after 4 weeks; assay type: functional, organism-based
In short: (§5)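 Chronic WHV carriers were stratified into groups of five. They were dosed orally once daily for 4 weeks at 1, 3, 10 or 30 mg/kg/day, or given liquid-diet placebo; drug was dissolved in saline and suspended in diet by syringe. Serum WHV DNA was measured weekly by triplicate dot blot (sensitivity 1.0 x 107 WHVge/ml) or triplicate real-time PCR (1.0 x 103 WHVge/ml) against pWHV8 standards. Log values were compared with pretreatment and placebo by repeated-measures ANOVA with Holm-Sidak tests.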

[22] = test system: Woodchuck hepatitis virus; assay: Antiviral activity against woodchuck hepatitis virus chronically infected woodchucks assessed as reduction of viral DNA replicative intermediates at 10 mg/kg/day, po after 4 weeks; assay type: functional, organism-based; in short: as §3
Marmota monax [23] = assay: Toxicity in woodchuck hepatitis virus chronically infected woodchuck assessed as serum alanine aminotransferase level at 30 mg/kg/day, po after 4 weeks; assay type: organism-based; parameters: route oral; settings: in vivo, 672 h; in short: as §2
[24] = test system: Woodchuck hepatitis virus; assay: Antiviral activity against woodchuck hepatitis virus chronically infected in woodchucks M7250 assessed as reduction in anti-WHs antibody levels at 30 mg/kg/day, po after 4 weeks; assay type: functional, organism-based
[25] = test system: Woodchuck hepatitis virus; assay: Antiviral activity against woodchuck hepatitis virus chronically infected woodchucks assessed as log reduction of viral DNA replicative intermediates at 30 mg/kg/day, po after 4 weeks relative to control; assay type: functional, organism-based; in short: as §3
[26] = test system: Woodchuck hepatitis virus; assay: Antiviral activity against woodchuck hepatitis virus chronically infected in woodchucks assessed as reduction in anti-WHV core antigen antibody levels at 30 mg/kg/day, po after 4 weeks; assay type: functional, organism-based
[27] = AUC (0 to infinity) in woodchuck hepatitis virus-negative woodchucks at 33.3 mg/kg, iv administered as single dose; assay type: ADME, organism-based; parameters: time infinity, dose 33.3 mg/kg, route intravenous; settings: marmota monax, plasma; in short: as §1
[28] = test system: Woodchuck hepatitis virus; assay: Antiviral activity against woodchuck hepatitis virus chronically infected orally dosed woodchucks assessed as reduction in serum viremia administered once daily for 4 weeks; assay type: functional, organism-based; in short: as §5
[29] = test system: Woodchuck hepatitis virus; assay: Antiviral activity against woodchuck hepatitis virus chronically infected woodchucks assessed as reduction of viral DNA replicative intermediates at 1 mg/kg/day, po after 4 weeks; assay type: functional, organism-based; in short: as §3

CC(C)OC(=O)OCOP(=O)(CO[C@H](C)Cn1cnc2c(N)ncnc21)OCOC(=O)OC(C)C.O=C(O)/C=C/C(=O)O [TENOFOVIR DISOPROXIL FUMARATE]
Activity [1]: 1.5

CC(C)(C)C(=O)OCOP(=O)(COCCn1cnc2c(N)ncnc21)OCOC(=O)C(C)(C)C [ADEFOVIR DIPIVOXIL]
Activity [2]: >2.5 | Activity [1]: 1.8

Nc1ncnc2c1ncn2[C@H]1C[C@H](O)[C@@H](CO)O1 [DEOXYADENOSINE]
Activity [1]: 1.5

Nc1nc(N)c2ncn([C@H]3CO[C@@H](CO)O3)c2n1 [AMDOXOVIR]
Activity (Duck hepatitis B virus [3]): 0.3 | Activity (Duck hepatitis B virus [4]): Dose-dependent effect | Activity (Duck hepatitis B virus [5]): 0.9

Nc1ncc2ncn([C@H]3CO[C@@H](CO)O3)c2n1
Cmax [6]: 112 µM | Activity (Marmota monax [7]): 211.5 IU/L | Activity [8]: inactive | half-life [9]: 0.5 h | Activity [10]: 0.4 | Cmax [11]: 16.8 µM | half-life [12]: 3 h | %AUC (Rhesus monkey): 75% | Activity (Marmota monax [13]): Non-toxic | Activity [14]: inactive | Activity [15]: 1.9 | Activity [16]: 0.7 | AUC(0-inf) [17]: 49.4 µM·h | half-life [18]: 0.3 h | fold change (FC) [19]: 1.4 | half-life [20]: 1.7 h | Activity [21]: inactive | Activity [22]: inactive | Activity (Marmota monax [23]): 9.5 IU/L | Activity [24]: inactive | Activity [25]: Active | Activity [26]: inactive | AUC(0-inf) [27]: 203 µM·h | Activity [28]: Dose-dependent effect | Activity [29]: inactive

CCCCCCCCCCCCCCCCOCCCOP(=O)(O)OCCOCn1cnc2c(=O)[nH]c(N)nc21
Activity [1]: 1.4

CC(=O)OCC(CCn1cnc2cnc(N)nc21)COC(C)=O [FAMCICLOVIR]
Activity [1]: 1.4
